ChEMBL document CHEMBL4041520, “Novel pyrimidine-2,4-dione-1,2,3-triazole and furo[2,3-d]pyrimidine-2-one-1,2,3-triazole hybrids as potential anti-cancer agents: Synthesis, computational and X-ray analysis and biological evaluation” (Eur J Med Chem, 2017)

How the values were obtained:
[1] = test system: A549; experiment: Antiproliferative activity against human A549 cells after 72 hrs by MTT assay; type: functional, cell-based; conditions: A549, 72 h
Summary of the method: (§1)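 Monolayers grown in DMEM with 10% FBS and 2 mM L-glutamine at 37 °C, 5% CO2. Cells seeded at 5000 per well on day 0. Compounds added in five 10-fold dilutions (0.01–100 µM), DMSO ≤0.1%, for 72 h. MTT absorbance converted to percentage growth versus untreated wells. IC50 by linear regression of the dose-response curve; highest concentration reported when not reached. Quadruplicate points, three experiments.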

[2] = test system: HepG2; experiment: Antiproliferative activity against human HepG2 cells after 72 hrs by MTT assay; type: functional, cell-based; conditions: HepG2, 72 h; summary of the method: as §1
[3] = test system: CFPAC-1; experiment: Antiproliferative activity against human CFPAC-1 cells after 72 hrs by MTT assay; type: functional, cell-based; conditions: CFPAC-1, 72 h; summary of the method: as §1
[4] = test system: HeLa; experiment: Antiproliferative activity against human HeLa cells after 72 hrs by MTT assay; type: functional, cell-based; summary of the method: as §1
[5] = test system: SW-620; experiment: Antiproliferative activity against human SW620 cells after 72 hrs by MTT assay; type: functional, cell-based; conditions: SW-620, 72 h; summary of the method: as §1
[6] = test system: WI-38; experiment: Antiproliferative activity against human WI38 cells after 72 hrs by MTT assay; type: cell-based; conditions: WI-38, 72 h; summary of the method: as §1
[7] = test system: NIH3T3; experiment: Antiproliferative activity against mouse NIH/3T3 cells after 72 hrs by MTT assay; type: cell-based; conditions: NIH3T3, 72 h; summary of the method: as §1

| Structure (SMILES) | IC50 [1] | IC50 [2] | IC50 [3] | IC50 [4] | IC50 [5] | IC50 [6] | IC50 [7] |
| --- | --- | --- | --- | --- | --- | --- | --- |
| O=c1nc2oc(CCCCl)cc2cn1Cc1cn(Cc2ccccc2)nn1 | 27.9 µM | 27.6 µM | 23.5 µM | 9.58 µM | 75.5 µM | 5.2 µM | – |
| O=c1c(I)cn(Cc2cn(-c3ccc(F)cc3)nn2)c(=O)n1Cc1cn(-c2ccc(F)cc2)nn1 | 78.7 µM | 53.5 µM | 51.2 µM | 41.9 µM | 94.8 µM | < 0.01 µM | – |
| CCCCCc1ccc(C#Cc2c(-c3ccc(CCCCC)cc3)oc3nc(=O)n(Cc4cn(Cc5ccccc5)nn4)cc23)cc1 | > 100 µM | > 100 µM | > 100 µM | 73 µM | > 100 µM | 2.65 µM | – |
| CCCCCc1ccc(C#Cc2c(-c3ccc(CCCCC)cc3)oc3nc(=O)n(Cc4cn(-c5ccc(Cl)cc5)nn4)cc23)cc1 | > 100 µM | > 100 µM | > 100 µM | > 100 µM | > 100 µM | > 100 µM | – |
| C#CCn1c(=O)c(I)cn(Cc2cn(-c3ccc(Cl)cc3)nn2)c1=O | 4.69 µM | 13.1 µM | 5.53 µM | 4.74 µM | 18.3 µM | 0.04 µM | – |
| CCCCCCC#Cc1c(CCCCCC)oc2nc(=O)n(Cc3cn(-c4ccc(F)cc4)nn3)cc12 | > 100 µM | > 100 µM | > 100 µM | > 100 µM | > 100 µM | > 100 µM | – |
| O=c1[nH]c(=O)n(Cc2cn(Cc3ccccc3)nn2)cc1I | > 100 µM | > 100 µM | > 100 µM | > 100 µM | > 100 µM | 55.2 µM | – |
| O=c1[nH]c(=O)n(Cc2cn(-c3ccc(F)cc3)nn2)cc1Br | 64 µM | 68.9 µM | > 100 µM | 72.9 µM | > 100 µM | – | 50.8 µM |
| O=c1nc2oc(C3CC3)cc2cn1Cc1cn(-c2ccc(Cl)cc2)nn1 | 61 µM | > 100 µM | > 100 µM | > 100 µM | > 100 µM | > 100 µM | – |
| O=c1nc2oc(CCCCl)cc2cn1Cc1cn(-c2ccc(Cl)cc2)nn1 | 52 µM | 89.8 µM | > 100 µM | 60.2 µM | > 100 µM | 72.5 µM | – |
| O=c1[nH]c(=O)n(Cc2cn(-c3ccc(F)cc3)nn2)cc1I | 78.8 µM | > 100 µM | 83.7 µM | 7.2 µM | > 100 µM | 3.78 µM | – |
| O=c1[nH]cc(F)c(=O)[nH]1 [FLUOROURACIL] | 2.8 µM | – | 0.14 µM | 8.81 µM | 0.08 µM | 0.94 µM | – |
| O=c1c(Br)cn(Cc2cn(-c3cc(Cl)cc(Cl)c3)nn2)c(=O)n1Cc1cn(-c2cc(Cl)cc(Cl)c2)nn1 | 95.8 µM | 42.7 µM | > 100 µM | > 100 µM | > 100 µM | – | 4.3 µM |
| O=c1c(I)cn(Cc2cn(-c3ccc(Cl)cc3)nn2)c(=O)n1Cc1cn(-c2ccc(Cl)cc2)nn1 | 71.1 µM | > 100 µM | > 100 µM | 96.5 µM | > 100 µM | 0.03 µM | – |
| O=c1nc2oc(C3CC3)c(C#CC3CC3)c2cn1Cc1cn(Cc2ccccc2)nn1 | 4.81 µM | 2.67 µM | 4.59 µM | 6.51 µM | 9.72 µM | 0.29 µM | – |
| O=c1[nH]c(=O)n(Cc2cn(-c3cc(Cl)cc(Cl)c3)nn2)cc1Br | 80.7 µM | 7.66 µM | 5.51 µM | 8.42 µM | 9.87 µM | – | 1.16 µM |
| O=c1nc2oc(C3CC3)c(C#CC3CC3)c2cn1Cc1cn(-c2ccccc2F)nn1 | 38.3 µM | 39.1 µM | 54.5 µM | 51.2 µM | 49.1 µM | 45.9 µM | – |
| O=c1nc2oc(CCCCl)cc2cn1Cc1cn(-c2ccccc2F)nn1 | 69.8 µM | 79.8 µM | 81.8 µM | 66.5 µM | > 100 µM | 76.5 µM | – |
| O=c1nc2oc(CCCCl)cc2cn1Cc1cn(-c2ccc(F)cc2)nn1 | 68.4 µM | 14.6 µM | 6.49 µM | 6.99 µM | > 100 µM | < 0.01 µM | – |

| Structure (SMILES) | IC50 [1] | IC50 [2] | IC50 [3] | IC50 [4] | IC50 [5] | IC50 [6] | IC50 [7] |
| --- | --- | --- | --- | --- | --- | --- | --- |
| O=c1nc2oc(C3CC3)c(C#CC3CC3)c2cn1Cc1cn(-c2ccc(Cl)cc2)nn1 | 39 µM | 39.2 µM | 35.4 µM | 16.1 µM | 36.9 µM | 3.15 µM | – |
| C#CCn1c(=O)c(I)cn(Cc2cn(-c3ccc(F)cc3)nn2)c1=O | 3.06 µM | 5.11 µM | 4.21 µM | 4.5 µM | 6.63 µM | < 0.01 µM | – |
| O=c1[nH]c(=O)n(Cc2cn(-c3ccccc3F)nn2)cc1Br | > 100 µM | > 100 µM | > 100 µM | 93.9 µM | ≥ 100 µM | – | 59.3 µM |
| O=c1nc2oc(CCCCl)c(C#CCCCCl)c2cn1Cc1cn(-c2ccc(Cl)cc2)nn1 | > 100 µM | 72.5 µM | > 100 µM | > 100 µM | > 100 µM | > 100 µM | – |
| O=c1c(I)cn(Cc2cn(-c3ccccc3F)nn2)c(=O)n1Cc1cn(-c2ccccc2F)nn1 | 53.4 µM | 36.1 µM | 55.9 µM | 49.8 µM | > 100 µM | 2.22 µM | – |
| O=c1nc2oc(CCCCl)c(C#CCCCCl)c2cn1Cc1cn(Cc2ccccc2)nn1 | 26.9 µM | 25.5 µM | 32.8 µM | 25.4 µM | 33.9 µM | 17.6 µM | – |
| O=c1c(I)cn(Cc2cn(Cc3ccccc3)nn2)c(=O)n1Cc1cn(Cc2ccccc2)nn1 | 41.3 µM | 5.77 µM | > 100 µM | 15.1 µM | > 100 µM | < 0.01 µM | – |
| CCCCCCC#Cc1c(CCCCCC)oc2nc(=O)n(Cc3cn(-c4ccc(Cl)cc4)nn3)cc12 | > 100 µM | > 100 µM | > 100 µM | > 100 µM | > 100 µM | > 100 µM | – |
| CCCCCCc1cc2cn(Cc3cn(-c4ccccc4F)nn3)c(=O)nc2o1 | > 100 µM | > 100 µM | > 100 µM | > 100 µM | > 100 µM | 69.2 µM | – |
| O=c1nc2oc(CCCCl)c(C#CCCCCl)c2cn1Cc1cn(-c2ccc(F)cc2)nn1 | 39.4 µM | 36.9 µM | 95.8 µM | 41.8 µM | 69.6 µM | 0.07 µM | – |
| CCCCCCc1cc2cn(Cc3cn(Cc4ccccc4)nn3)c(=O)nc2o1 | 51 µM | 68.7 µM | 67 µM | 59.4 µM | 93.5 µM | 62.8 µM | – |
| CCCCCc1ccc(C#Cc2c(-c3ccc(CCCCC)cc3)oc3nc(=O)n(Cc4cn(-c5ccccc5F)nn4)cc23)cc1 | 38.6 µM | 72.5 µM | > 100 µM | 9 µM | 57.1 µM | 7.34 µM | – |
| O=c1[nH]c(=O)n(Cc2cn(-c3ccc(Cl)cc3)nn2)cc1Br | 40.9 µM | 19.1 µM | 39.5 µM | 33.3 µM | > 100 µM | – | 6.7 µM |
| CCCCCCC#Cc1c(CCCCCC)oc2nc(=O)n(Cc3cn(Cc4ccccc4)nn3)cc12 | 21.9 µM | 25.8 µM | 27.3 µM | 23.4 µM | 32.6 µM | 23.4 µM | – |
| C#CCn1c(=O)c(I)cn(Cc2cn(-c3ccccc3F)nn2)c1=O | 56.2 µM | > 100 µM | > 100 µM | > 100 µM | > 100 µM | 0.16 µM | – |
| O=c1[nH]c(=O)n(Cc2cn(-c3ccccc3F)nn2)cc1I | 95.1 µM | > 100 µM | > 100 µM | > 100 µM | > 100 µM | 73.1 µM | – |
| O=c1nc2oc(C3CC3)cc2cn1Cc1cn(Cc2ccccc2)nn1 | 45 µM | 49.1 µM | 48.5 µM | 50 µM | 54.7 µM | 29.7 µM | – |
| O=c1[nH]c(=O)n(Cc2cn(-c3ccc(Cl)cc3)nn2)cc1I | 50.6 µM | > 100 µM | 77.2 µM | 6.79 µM | 34.6 µM | < 0.01 µM | – |
